Assay results: ChEMBL document CHEMBL2311444, “Synthesis of derivatives of the keto-pyrrolyl-difluorophenol scaffold: some structural aspects for aldose reductase inhibitory activity and selectivity” (Bioorg Med Chem, 2013)

Columns and labels:
[1] = molecular target: Aldo-keto reductase family 1 member B1 (Rattus norvegicus, UniProt P07943); test: Inhibition of Fischer-344 rat lens ALR2 by spectrophotometry
Rattus norvegicus = species on record: Rattus norvegicus; test: Selectivity index, ratio of IC50 for Fischer-344 rat kidney ALR1 to IC50 for Fischer-344 rat lens ALR2; assay type: tissue-based; conditions: Lens of camera-type eye
Procedure, shortened: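 Selectivity index calculated from the IC50 values of two spectrophotometric NADPH-consumption assays (340 nm). Rat kidney ALR1 was measured at 37 °C and rat lens ALR2 at 30 °C. Each IC50 was derived by least-squares fitting of triplicate five-concentration log(dose)–response data.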

[2] = molecular target: Aldo-keto reductase family 1 member A1 (Rattus norvegicus) (UniProt P51635); test: Inhibition of Fischer-344 rat kidney ALR1 using D-glycuronate as substrate at 10' -5 M by spectrophotometry
[3] = molecular target: Aldo-keto reductase family 1 member A1 (Rattus norvegicus, UniProt P51635); test: Inhibition of Fischer-344 rat kidney ALR1 using D-glycuronate as substrate by spectrophotometry
Chain of Aldo-keto reductase family 1 member A1 (P51635 whole entry, looked up): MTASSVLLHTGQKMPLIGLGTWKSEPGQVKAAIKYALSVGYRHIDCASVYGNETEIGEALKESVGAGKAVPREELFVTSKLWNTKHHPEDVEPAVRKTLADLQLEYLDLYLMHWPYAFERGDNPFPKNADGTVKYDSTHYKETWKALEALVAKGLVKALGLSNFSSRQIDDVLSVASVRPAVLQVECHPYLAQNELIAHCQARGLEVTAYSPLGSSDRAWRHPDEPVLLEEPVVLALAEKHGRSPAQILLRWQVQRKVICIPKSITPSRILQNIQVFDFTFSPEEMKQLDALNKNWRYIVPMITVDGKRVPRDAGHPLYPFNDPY

Chain of Aldo-keto reductase family 1 member A1 (Rattus norvegicus) (P51635 whole entry, looked up): as above

Compound | IC50 [1] [nM] | inhibition [2] [%] | IC50 [3] [nM] | Ratio IC50 (Rattus norvegicus)
O=C(c1ccc(Br)cc1F)c1cccn1-c1cc(F)c(O)c(F)c1 | 190 | 96.8 | 190 | 1
O=C(c1cccn1-c1cc(F)c(O)c(F)c1)C(F)(F)F | 930 | 26.5 | 18900 | 20.3
O=C(c1ccc(-c2ccccc2)cc1)c1cccn1-c1cc(F)c(O)c(F)c1 | 510 | 5.85 | 121000 | 238
O=C(c1ccc(-c2ccccc2)cc1)c1ccn(-c2cc(F)c(O)c(F)c2)c1 | 2300 | 72.8 | 5630 | 1.87
O=C(c1ccn(-c2cc(F)c(O)c(F)c2)c1)c1ccc(Br)cc1F | 400 |  | 4310 | 

Now from value to compound, other results behind:

IC50 [1] [nM] | inhibition [2] [%] | IC50 [3] [nM] | Compound | Ratio IC50 (Rattus norvegicus)
520 | 30.9 | 16200 | O=C(c1ccc(OC(F)(F)F)cc1)c1cccn1-c1cc(F)c(O)c(F)c1 | 31.1
750 | 38 | 13100 | O=C(c1ccc(OC(F)(F)F)cc1)c1ccn(-c2cc(F)c(O)c(F)c2)c1 | 17.5
